Activity calls are given as the source filed them. The calls are words filed in the database; no cut-off is given here.
Columns and labels:
[1] = tested on: A2058; experiment: Cytotoxicity against human A2058 cells assessed as survival at 4 uM after 24 hrs by MTT assay; assay type: functional; conditions: A2058, 24 h, read-out: Survival
Summary of the method: (§1)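 Cells seeded at 2500 cells/well, incubated overnight, then exposed to agents at 4 µM for 24 h. Medium replaced with MTT dye, 2 h at 37 °C. Formazan dissolved in DMSO, absorbance read at 540 nm. Survival expressed as % of untreated control.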

[2] = Cytotoxicity against human 293T cells assessed as survival at 4 uM after 24 hrs by MTT assay; assay type: cell-based, HEK-293T; conditions: read-out: Survival; summary of the method: as §1
[3] = tested on: NCI-H1355; experiment: Cytotoxicity against human NCI-H1355 cells assessed as survival at 4 uM after 24 hrs by MTT assay; assay type: functional; conditions: NCI-H1355, 24 h, read-out: Survival; summary of the method: as §1
[4] = tested on: MCF7; experiment: Cytotoxicity against human MCF7 cells assessed as survival at 4 uM after 24 hrs by MTT assay; assay type: functional; conditions: MCF7, 24 h, read-out: Survival; summary of the method: as §1
[5] = Cell cycle arrest in human 293T cells assessed as accumulation at sub-G1 phase at 4 uM after 24 hrs using propidium iodide staining by FACS; assay type: functional, cell-based; conditions: HEK-293T
Summary of the method: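 293T cells exposed to 4 µM agents for 24 h, harvested by trypsinization and fixed in 50% cold ethanol at −20 °C. Washed in PBS, then RNase A (100 µg/mL) for 20 min at 37 °C. DNA content of 10,000 events read by flow cytometry. Result is % of cells in the sub-G1 peak.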

[6] = tested on: A-375; experiment: Cytotoxicity against human A375 cells assessed as survival at 4 uM after 24 hrs by MTT assay; assay type: functional; conditions: A-375, 24 h, read-out: Survival; summary of the method: as §1
[7] = tested on: CCRF-CEM; experiment: Cytotoxicity against human CCRF-CEM cells after 24 hrs by MTT assay; assay type: functional
[8] = tested on: MOLT-4; experiment: Cytotoxicity against human MOLT4 cells after 24 hrs by MTT assay; assay type: functional; conditions: MOLT-4, 24 h
[9] = tested on: RPMI-8226; experiment: Cytotoxicity against human RPMI8226 cells after 24 hrs by MTT assay; assay type: functional; conditions: RPMI-8226, 24 h
[10] = tested on: SW-620; experiment: Cytotoxicity against human SW620 cells after 24 hrs by MTT assay; assay type: functional; conditions: SW-620, 24 h
[11] = tested on: SK-MEL-2; experiment: Cytotoxicity against human SK-MEL-2 cells after 24 hrs by MTT assay; assay type: functional; conditions: SK-MEL-2, 24 h
[12] = tested on: IGROV-1; experiment: Cytotoxicity against human IGROV1 cells after 24 hrs by MTT assay; assay type: functional; conditions: IGROV-1, 24 h
[13] = tested on: OVCAR-3; experiment: Cytotoxicity against human OVCAR-3 cells after 24 hrs by MTT assay; assay type: functional; conditions: OVCAR-3, 24 h
[14] = tested on: OVCAR-8; experiment: Cytotoxicity against human OVCAR8 cells after 24 hrs by MTT assay; assay type: functional; conditions: OVCAR-8, 24 h
[15] = tested on: CAKI-1; experiment: Cytotoxicity against human Caki1 cells after 24 hrs by MTT assay; assay type: functional; conditions: CAKI-1, 24 h
[16] = tested on: RXF 393; experiment: Cytotoxicity against human RXF393 cells after 24 hrs by MTT assay; assay type: functional; conditions: RXF 393, 24 h
[17] = tested on: MCF7; experiment: Cytotoxicity against human MCF7 cells after 24 hrs by MTT assay; assay type: functional; conditions: MCF7, 24 h
[18] = tested on: MDA-MB-435; experiment: Cytotoxicity against human MDA-MB-435 cells after 24 hrs by MTT assay; assay type: functional; conditions: MDA-MB-435, 24 h
[19] = tested on: BT-549; experiment: Cytotoxicity against human BT549 cells after 24 hrs by MTT assay; assay type: functional; conditions: BT-549, 24 h
[20] = tested on: T47D; experiment: Cytotoxicity against human T47D cells after 24 hrs by MTT assay; assay type: functional
[21] = tested on: HEK-293T; experiment: Induction of apoptosis in human 293T cells assessed as change in morphology after 24 hrs; assay type: functional, cell-based
Summary of the method: (§2)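 293T cells (5×10⁵/well) were grown for one day, then treated for 24 h with 4 µM agent or graded concentrations. Morphology was photographed by phase-contrast microscopy at 200×.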

[22] = tested on: HEK-293T; experiment: Induction of apoptosis in human 293T cells assessed as early apoptotic cells at 1 uM after 24 hrs using annexin V-FITC/propidium iodide staining by FACS; assay type: functional
Summary of the method: (§3)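 293T cells were treated for 24 h with 4 µM agent or graded concentrations, then harvested by trypsinization and centrifugation. Annexin V-FITC was added to 10⁶ cells per sample, with simultaneous PI staining. About 10,000 cells per group were analysed by flow cytometry, with annexin V⁺/PI⁻ scored as early apoptotic.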

[23] = tested on: HEK-293T; experiment: Induction of apoptosis in human 293T cells assessed as necrotic cells at 1 uM after 24 hrs using annexin V-FITC/propidium iodide staining by FACS; assay type: functional; summary of the method: as §3
[24] = tested on: HEK-293T; experiment: Induction of apoptosis in human 293T cells assessed as early apoptotic cells at 2 uM after 24 hrs using annexin V-FITC/propidium iodide staining by FACS; assay type: functional; summary of the method: as §3
[25] = tested on: HEK-293T; experiment: Induction of apoptosis in human 293T cells assessed as necrotic cells at 2 uM after 24 hrs using annexin V-FITC/propidium iodide staining by FACS; assay type: functional; summary of the method: as §3
[26] = tested on: HEK-293T; experiment: Induction of apoptosis in human 293T cells assessed as early apoptotic cells at 4 uM after 24 hrs using annexin V-FITC/propidium iodide staining by flow cytometry; assay type: functional; summary of the method: as §3
[27] = tested on: HEK-293T; experiment: Induction of apoptosis in human 293T cells assessed as necrotic cells at 4 uM after 24 hrs using annexin V-FITC/propidium iodide staining by flow cytometry; assay type: functional; summary of the method: as §3
[28] = tested on: HEK-293T; experiment: Induction of apoptosis in human 293T cells at 4 uM after 24 hrs using annexin V-FITC staining by FACS; assay type: functional; summary of the method: as §3
[29] = tested on: HEK-293T; experiment: Induction of apoptosis in human 293T cells assessed as decrease in p53 protein expression at 1 uM after 24 hrs by Western blot analysis; assay type: functional, cell-based
Summary of the method: (§4)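 293T cells were exposed for 24 h to graded concentrations (0, 1, 2 and 4 µM shown) or to 4 µM agent. Cell lysates were immunoblotted for caspase-3 (CPP32) and p53, with actin as the loading control. Primary antibody ran 2 h at room temperature or overnight at 4 °C, then HRP secondary 1 h at room temperature, with chemiluminescent detection.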

[30] = tested on: HEK-293T; experiment: Induction of apoptosis in human 293T cells assessed as decrease in p53 protein expression at 4 uM after 24 hrs by Western blot analysis; assay type: functional, cell-based; summary of the method: as §4
[31] = tested on: HEK-293T; experiment: Induction of apoptosis in human 293T cells assessed as degradation of caspase 3 after 24 hrs by Western blot analysis; assay type: functional, cell-based; summary of the method: as §4
[32] = tested on: HEK-293T; experiment: Induction of apoptosis in human 293T cells assessed as degradation of caspase 3 at 4 uM after 24 hrs by Western blot analysis; assay type: functional, cell-based; summary of the method: as §4
[33] = tested on: HEK-293T; experiment: Induction of apoptosis in human 293T cells assessed as DNA repair deficiency at > 2 uM; assay type: functional, cell-based; summary of the method: as §4
[34] = tested on: HEK-293T; experiment: Induction of apoptosis in human 293T cells assessed as change in morphology at 4 uM after 24 hrs; assay type: functional, cell-based; summary of the method: as §2

COc1cc2c(cc1OC/C=C\COCC#Cc1ccccc1C#Cc1ccccc1)N=C[C@@H]1CCCN1C2=O
viability at 4 µM [1]: 39.1% | viability at 24 h, 4 µM [2]: 44% | viability at 4 µM [3]: 44% | viability at 4 µM [4]: 44% | Activity [5]: 15.6% | viability at 4 µM [6]: 33.9%

COc1cc2c(cc1OC/C=C/COCC#Cc1ccccc1C#Cc1ccccc1)N=C[C@@H]1CCCN1C2=O
viability at 4 µM [1]: 43% | viability at 24 h, 4 µM [2]: 48.4% | viability at 4 µM [3]: 67.4% | viability at 4 µM [4]: 70.4% | Activity [5]: 13.9% | viability at 4 µM [6]: 42.9%

COc1cc2c(cc1OCCCC#Cc1ccccc1C#Cc1ccccc1)N=C[C@@H]1CCCN1C2=O
viability at 4 µM [1]: 47.2% | viability at 24 h, 4 µM [2]: 28.7% | viability at 4 µM [3]: 87.7% | viability at 4 µM [4]: 49.7% | GI50 [7]: 422 nM | GI50 [8]: 648 nM | GI50 [9]: 285 nM | GI50 [10]: 478 nM | GI50 [11]: 924 nM | GI50 [12]: 549 nM | GI50 [13]: 520 nM | GI50 [14]: 394 nM | GI50 [15]: 485 nM | GI50 [16]: 686 nM | GI50 [17]: 305 nM | GI50 [18]: 468 nM | GI50 [19]: 641 nM | GI50 [20]: 779 nM | Activity [5]: 14.5% | Activity [21]: Dose-dependent effect | Activity [22]: 2.1% | Activity [23]: 13.7% | Activity [24]: 2.2% | Activity [25]: 14.5% | Activity [26]: 1.5% | Activity [27]: 17.4% | Activity [28]: 25.4% | Activity [29]: inactive | Activity [30]: Active | Activity [31]: Dose-dependent effect | Activity [32]: Active | Activity [33]: Active | viability at 4 µM [6]: 22.3%

COc1cc2c(cc1OC/C=C/COCCC#Cc1ccccc1C#Cc1ccccc1)N=C[C@@H]1CCCN1C2=O
viability at 4 µM [1]: 46.2% | viability at 24 h, 4 µM [2]: 35.2% | viability at 4 µM [3]: 85.2% | viability at 4 µM [4]: 59.2% | Activity [5]: 13.6% | viability at 4 µM [6]: 33.4%

COc1cc2c(cc1OCCCCCCNC(=O)c1cc3ccccc3[nH]1)N=C[C@@H]1CCCN1C2=O
Activity [34]: Active | Activity [28]: 19.4% | Activity [30]: Active | Activity [32]: Active

COc1cc2c(cc1OCC#Cc1ccccc1C#Cc1ccccc1)N=C[C@@H]1CCCN1C2=O
viability at 4 µM [1]: 46.1% | viability at 24 h, 4 µM [2]: 48.9% | viability at 4 µM [3]: 70.9% | viability at 4 µM [4]: 48.9% | Activity [5]: 6.3% | viability at 4 µM [6]: 13.1%

COc1cc2c(cc1OCC=CCOCCC#Cc1ccccc1C#Cc1ccccc1)N=C[C@@H]1CCCN1C2=O
viability at 4 µM [1]: 84.5% | viability at 24 h, 4 µM [2]: 60.7% | viability at 4 µM [3]: 71% | viability at 4 µM [4]: 83.8% | Activity [5]: 13.3% | viability at 4 µM [6]: 85.7%

COc1cc2c(cc1OCCCCC#Cc1ccccc1C#Cc1ccccc1)N=C[C@@H]1CCCN1C2=O
viability at 4 µM [1]: 49.5% | viability at 24 h, 4 µM [2]: 19.2% | viability at 4 µM [3]: 75.2% | viability at 4 µM [4]: 85.2% | Activity [5]: 13.2% | viability at 4 µM [6]: 28.3%

COc1cc2c(cc1O)N=C[C@@H]1CCCN1C2=O
viability at 4 µM [1]: 63.4% | viability at 24 h, 4 µM [2]: 68.9% | viability at 4 µM [3]: 73.9% | viability at 4 µM [4]: 72.3% | Activity [5]: 10% | viability at 4 µM [6]: 50.2%
